FGF22 binding: FGF22 (human) thermal shift binding; Q9HCT0; recombinant FGF22 thermal shift, SYPRO orange fluorescence; percent of sucrose octasulfate shift, DMSO zero; activity (Tm shift, normalised), % at 9.99 µM; hit rate 1.5% among 340,000;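 active = mean Tm shift, scaled 0 neutral to 100 positive control, at about 1.3% or above, every replicate too, limit read from the data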
Target sequence (Q9HCT0 whole entry, looked up): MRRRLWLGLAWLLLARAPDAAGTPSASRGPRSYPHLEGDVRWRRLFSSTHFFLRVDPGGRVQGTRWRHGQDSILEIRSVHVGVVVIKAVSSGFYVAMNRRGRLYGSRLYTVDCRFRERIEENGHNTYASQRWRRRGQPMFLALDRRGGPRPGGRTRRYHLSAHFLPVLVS
Cneo AK release: causes C. neoformans cell lysis. adenylate kinase release luminescence, 4 h; normalised: neutral wells 0, clomiphene wells 100. lysis activity, % at 15 µM. hit rate 0.2% among 360,000. AID 651654;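 active = mean lysis activity across replicates of at least 80%, whatever share of replicates individually reach that level; inactive = mean lysis activity below 80%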
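Material – Cryptococcus neoformans yeast cells · Quantity – 5 × 10^6 yeast cells/mL · Buffer or medium – YPD medium · Compound – single dose · Timing – 4 h static compound exposure, 37 °C, read 1 h post-reagent · Signal – adenylate kinase release luminescence · Read-out basis – lysis from increased AK signal · Benchmarks – Clomiphene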
Ecoli rRNA inh: selective bacterial rRNA inhibition in E. coli. GFP signal change (wild-type ribosome), % (no concentration beside the values). AID 720706. E. coli WT GFP vs humanized-ribosome RFP mutants, fluorescence, 24 h; hits give low values; DMSO median 0, no signal -100. hit rate 1.6% among 350,000;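 active = significant combined selectivity score with lowered wild-type GFP, culture density cut under 30%, mutant RFP and density less affected; inactive = any of these conditions unmet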
PglD DTNB: PglD (C. jejuni) enzyme inhibition; purified PglD enzyme, DTNB colorimetric CoA detection; inhibition, % at 12.5 µM; hit rate 0.098% among 360,000; in the data active = inhibition above about 16%, passing the limit was not always enough
Vif inh: inhibitors of HIV Vif | hit rate 0.35% among 340,000 | AID 602346 | inhibition, % at 7.49 µM | HEK293T cells, Vif self-association by quenched fluorescence, imaging, 24 h; in the data active = inhibition above about 50%, passing the limit was not always enough
PGC1a acetyl inh: lowers PGC1a acetylation signal in U2OS cells; inhibition, % at 15.6 µM; AlphaScreen anti-acetyl-lysine; with virally co-expressed GCN5 acetyltransferase; hit rate 0.17% among 350,000; AID 651687;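 active = every replicate shows inhibition of at least 40%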;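 also: 0% = neutral control wells and 100% = positive control wells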
Active calls of the source: *. Sampled rows, rich in hits. Any-hit rate of the full collection: about 2.9%.

For Cn1cc(CCCC(=O)NCc2ccc(F)cc2)c2ccccc21 the results were FGF22 binding 0, Cneo AK release 0, Ecoli rRNA inh -37*, PglD DTNB -3, Vif inh -9 and PGC1a acetyl inh 1.
Screening CCn1c(Cc2ccccc2)nnc1SCC(=O)NC(C)(C)C returned FGF22 binding 0, Ecoli rRNA inh 8, Vif inh -3 and PGC1a acetyl inh -1.
CS(=O)(=O)N1CC2(C1)[C@H](c1ccccc1)[C@@H](CO)N2Cc1ccccc1 was read as FGF22 binding 0, Ecoli rRNA inh 0 and PGC1a acetyl inh -3.
For NS(=O)(=O)c1ccc(CCNC(=S)NC2CCCC2)cc1 the results were FGF22 binding 0, Ecoli rRNA inh 5, Vif inh -4 and PGC1a acetyl inh -1.
`CCOC(=O)CS(=O)(=O)c1nc(-c2ccccc2)cc(C(F)(F)F)n1` gave Vif inh 1 and PGC1a acetyl inh 58*.
Screening O=C(N/N=C/c1ccncc1)C1CC1(c1ccccc1)c1ccccc1 (stereo not drawn) returned FGF22 binding 0, Ecoli rRNA inh -22* and Vif inh -14.
Screening CCNC(=O)C[C@@H]1CC[C@@H]2[C@@H](COc3ccc(NC(=O)c4cccc(OC)c4)cc3C(=O)N2C)O1 returned FGF22 binding 0, Cneo AK release -1, Ecoli rRNA inh 1, PglD DTNB -4 and PGC1a acetyl inh 7.
Screening O=C(CCN1CCOCC1)Nc1ccc(Cl)cc1 returned FGF22 binding 0, Cneo AK release 0, Ecoli rRNA inh 12, PglD DTNB -1 and Vif inh 74*.
For NC(=O)c1cc(-c2ccccc2)sc1NC(=O)CN1CCCCC1 the results were FGF22 binding 43* and Vif inh -2.
For CN(C(=O)c1ccccc1C(=O)OCC(=O)NCc1ccccc1)C1CCCCC1 the results were FGF22 binding 0, Ecoli rRNA inh -4 and Vif inh 26.
`CN1C(=O)c2cc(NC(=O)C3CC3)ccc2OC[C@@H]2O[C@H](CC(=O)NC3CCC3)CC[C@H]21` gave FGF22 binding 0, Cneo AK release 1, Ecoli rRNA inh 1, PglD DTNB 1 and PGC1a acetyl inh -10.
`NS(=O)(=O)c1ccc(CCNC(=O)CN2CCN(c3ccccc3O)CC2)cc1` gave FGF22 binding 44*, Ecoli rRNA inh 9, Vif inh 7 and PGC1a acetyl inh -9.
For COc1cc(/C=N/NC(=O)c2cccnc2)ccc1OCC(=O)Nc1ccc(C)cc1 the results were FGF22 binding 44*, Ecoli rRNA inh -2 and Vif inh -6.
CN=c1scc(-c2cccs2)n1/N=C/c1ccc(O)c(O)c1O was read as FGF22 binding 43*, Ecoli rRNA inh -13 and Vif inh -1.
`C[C@@H]1CN([C@H](C)CO)C(=O)c2cc(Br)cnc2O[C@@H]1CN(C)CC1CCCC1` gave FGF22 binding 0, Cneo AK release -8, Ecoli rRNA inh 6, PglD DTNB -1 and PGC1a acetyl inh 1.
Screening CC(C)CC#Cc1ccc([C@@H]2[C@@H](CO)N3CCCCN(C(=O)c4ccc5c(c4)OCO5)C[C@H]23)cc1 returned FGF22 binding 0, Cneo AK release 3, Ecoli rRNA inh -53, PglD DTNB 3 and PGC1a acetyl inh 4.
Screening c1ccc(-c2cc(-c3cc(-c4ccccc4)on3)no2)cc1 returned FGF22 binding 43*, Ecoli rRNA inh 11 and Vif inh -3.
`COc1ccc(NC(=O)O/N=C/c2ccccc2Cl)cc1` gave FGF22 binding 0, Ecoli rRNA inh -13* and Vif inh 26.
For Cc1noc(C)c1S(=O)(=O)N(C)C[C@@H]1Oc2c(cccc2N(C)C)C(=O)N([C@H](C)CO)C[C@H]1C the results were FGF22 binding 0, Cneo AK release 0, Ecoli rRNA inh 0, PglD DTNB 0 and PGC1a acetyl inh 2.
Screening C[C@H](CO)N1C[C@H](C)[C@@H](CN(C)Cc2ccc3c(c2)OCO3)OCCCC[C@H](C)Oc2ccc(NC(=O)Nc3cccc4ccccc34)cc2C1=O returned FGF22 binding -1, Cneo AK release 1, Ecoli rRNA inh 1, PglD DTNB 1 and PGC1a acetyl inh -21.
Screening C=CCn1c(-c2cc3c(s2)CCC(CC)C3)n[nH]c1=S (stereo not drawn) returned FGF22 binding 0, Ecoli rRNA inh -38* and Vif inh -7.
C[C@@H]1CN([C@H](C)CO)C(=O)c2cc(NC(=O)C3CC3)ccc2O[C@@H]1CN(C)S(=O)(=O)c1ccc(F)cc1 was read as FGF22 binding 0, Cneo AK release 3, Ecoli rRNA inh 0, PglD DTNB 2 and PGC1a acetyl inh 9.
Screening O=C(NC1CCCN(Cc2ccc(Cl)cc2)C1)c1ccccc1C(F)(F)F (stereo not drawn) returned FGF22 binding 0, Cneo AK release 0, Ecoli rRNA inh 0, PglD DTNB 2, Vif inh 0 and PGC1a acetyl inh 47*.
Screening O=C(NCc1ccc(Cl)cc1)c1cccc(S(=O)(=O)N2CCCC2)c1 returned FGF22 binding 0, Cneo AK release 1, Ecoli rRNA inh -19*, PglD DTNB 1, Vif inh 1 and PGC1a acetyl inh 5.
Screening Cc1cc(NC(=S)Nc2cccnc2)ccc1Br returned FGF22 binding 0, Cneo AK release -1, Ecoli rRNA inh -46*, PglD DTNB 6, Vif inh 7 and PGC1a acetyl inh 5.
For O=C(C1CCCC1)N1CC(=O)N2[C@H](CO)[C@H](c3ccc(C#CCc4ccccc4)cc3)[C@H]2C1 the results were Ecoli rRNA inh -1 and PGC1a acetyl inh -2.
C[C@H](CO)N1C[C@H](C)[C@@H](CN(C)C)Oc2ccc(NC(=O)Nc3cccc4ccccc34)cc2CC1=O was read as FGF22 binding 0, Cneo AK release 32, Ecoli rRNA inh -2, PglD DTNB 1 and PGC1a acetyl inh -3.
For CC(=O)c1cnn(-c2c(Cl)cc(Cl)cc2Cl)c1C the results were FGF22 binding 0, Cneo AK release 0, Ecoli rRNA inh -22*, PglD DTNB 0, Vif inh -19 and PGC1a acetyl inh 3.
Screening CCCC(=O)N1CC2(CCN(C(=O)CC3CC3)CC2)c2c(n(C)c3cc(OC)ccc23)[C@H]1CO returned Ecoli rRNA inh -7.
`COc1cc(-c2cc(-c3ccccc3)nc(SCC(=O)O)c2C#N)cc(OC)c1OC` gave FGF22 binding 0, Cneo AK release 1, Ecoli rRNA inh -29*, PglD DTNB -1, Vif inh -13 and PGC1a acetyl inh 1.

Bioassay records deposited in PubChem by Broad Institute.
